Experiment [1] concerns the target Mu-type opioid receptor (Cavia porcellus, UniProt P97266). Briefly: Binding affinity at mu opioid receptor in guinea pig brain by [3H]DAMGO displacement. In outline:
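Adult male guinea pig whole-brain membranes in 50 mM Tris-HCl pH 7.4, preincubated 25 °C 30 min to strip endogenous peptides. Buffer contains BSA and peptidase inhibitors. Tritiated ligand at 0.75 nM (delta), 1.0 nM (mu) or 1.5 nM (kappa). Ten concentrations over 800-fold range, in duplicate. Nonspecific binding with 10 µM naltrexone. Incubated 25 °C 3 h, filtered, counted; nonlinear least-squares fit.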

Experiment [2] deals with Kappa-type opioid receptor (Cavia porcellus, UniProt P41144). Put plainly: Binding affinity at kappa opioid receptor in guinea pig brain by [3H]U-69593 displacement. The essentials: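 Adult male guinea pig whole-brain membranes in 50 mM Tris-HCl pH 7.4, preincubated 25 °C 30 min to strip endogenous peptides. Buffer contains BSA and peptidase inhibitors. Ten concentrations over 800-fold range, in duplicate. Nonspecific binding with 10 µM naltrexone. Incubated 25 °C 3 h, filtered, counted; nonlinear least-squares fit.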
Kappa-type opioid receptor, sequence (P41144 whole entry): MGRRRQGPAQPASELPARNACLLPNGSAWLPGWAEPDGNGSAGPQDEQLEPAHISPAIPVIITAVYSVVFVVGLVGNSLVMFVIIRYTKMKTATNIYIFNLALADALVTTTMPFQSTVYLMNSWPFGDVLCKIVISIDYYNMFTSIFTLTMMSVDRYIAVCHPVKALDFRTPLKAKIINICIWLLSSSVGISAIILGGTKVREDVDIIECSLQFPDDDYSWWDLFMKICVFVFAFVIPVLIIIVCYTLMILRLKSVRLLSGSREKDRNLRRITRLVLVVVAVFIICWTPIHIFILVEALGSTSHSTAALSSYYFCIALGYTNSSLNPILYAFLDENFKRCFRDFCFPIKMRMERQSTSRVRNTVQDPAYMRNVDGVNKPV

Experiment [3] is filed under the species Cavia porcellus. Briefly: Inhibition of electrically induced smooth muscle contraction in guinea pig ileum. The experiment is classed as functional. In outline:
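Longitudinal muscle-myenteric plexus strips from ileum of male Hartley guinea pigs (250-500 g), held in 37 °C oxygenated Krebs buffer, 1 g tension. Transmural stimulation at 0.1 Hz, 0.4-ms supramaximal pulses; no peptidase inhibitors. Cumulative agonist doses, 3 min each; % inhibition of contraction height. μ-selectivity checked with 1000 nM CTAP. IC50 from Hill-equation fit, mean of two to four tissues.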

Mu-type opioid receptor, sequence (P97266 whole entry): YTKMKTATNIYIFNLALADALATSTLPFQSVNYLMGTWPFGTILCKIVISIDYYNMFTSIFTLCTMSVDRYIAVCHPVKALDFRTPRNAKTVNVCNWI

Broadly, the IC50 is the concentration at which inhibition is half-maximal. Regarding `CC[C@H](C)[C@@H]1NC(=O)[C@H](CCCN=C(N)N)NC(=O)[C@H](CCCN=C(N)N)NC(=O)[C@H](NC(=O)[C@H](Cc2ccccc2)NC(=O)CNC(=O)CNC(=O)[C@@H](N)Cc2ccc(O)cc2)C(C)(C)SSC(C)(C)[C@@H](C(N)=O)NC(=O)[C@@H]2CCCN2C(=O)[C@H](CCCN=C(N)N)NC1=O`, the figures for the IC50 in experiment [1] and in experiment [2] were 224 nM and 26.1 nM, respectively.

In the case of `CC[C@H](C)[C@@H]1NC(=O)[C@H](CCCN=C(N)N)NC(=O)[C@H](CCCN=C(N)N)NC(=O)[C@@H](NC(=O)[C@H](Cc2ccccc2)NC(=O)CNC(=O)CNC(=O)[C@@H](N)Cc2ccc(O)cc2)CSSC(C)(C)[C@H](C(N)=O)NC(=O)[C@@H]2CCCN2C(=O)[C@H](CCCN=C(N)N)NC1=O`, the IC50 in experiment [1] stood at 17 nM; in experiment [2], 1 nM.

For the compound `CC[C@H](C)[C@@H]1NC(=O)[C@H](CCCN=C(N)N)NC(=O)[C@H](CCCN=C(N)N)NC(=O)[C@H](NC(=O)[C@H](Cc2ccccc2)NC(=O)CNC(=O)CNC(=O)[C@@H](N)Cc2ccc(O)cc2)C(C)(C)SSC[C@@H](C(N)=O)NC(=O)[C@@H]2CCCN2C(=O)[C@H](CCCN=C(N)N)NC1=O`, the concentration for half-maximal inhibition (IC50) in experiment [1] and in experiment [2] was 87.1 nM each time.

Take `CC[C@H](C)[C@@H]1NC(=O)[C@H](CCCN=C(N)N)NC(=O)[C@H](CCCN=C(N)N)NC(=O)[C@H](NC(=O)[C@H](Cc2ccccc2)NC(=O)CNC(=O)CNC(=O)[C@@H](N)Cc2ccc(O)cc2)C(C)(C)SSC(C)(C)[C@H](C(N)=O)NC(=O)[C@@H]2CCCN2C(=O)[C@H](CCCN=C(N)N)NC1=O`: the IC50 amounted to 563 nM in experiment [1] and 70.5 nM in experiment [2].

In experiment [3], `CC[C@H](C)[C@H](NC(=O)[C@H](CCCN=C(N)N)NC(=O)[C@H](CCCN=C(N)N)NC(=O)[C@@H](CC(C)C)NC(=O)[C@H](Cc1ccccc1)NC(=O)CNC(=O)CNC(=O)[C@@H](N)Cc1ccc(O)cc1)C(=O)N[C@@H](CCCN=C(N)N)C(=O)N1CCC[C@H]1C(=O)N[C@@H](CCCCN)C(N)=O` showed an IC50 of 94 nM.

Regarding `CC[C@H](C)[C@@H]1NC(=O)[C@H](CCCN=C(N)N)NC(=O)[C@H](CCCN=C(N)N)NC(=O)[C@H](NC(=O)[C@H](Cc2ccccc2)NC(=O)CNC(=O)CNC(=O)[C@@H](N)Cc2ccc(O)cc2)C(C)(C)SSC[C@H](C(N)=O)NC(=O)[C@@H]2CCCN2C(=O)[C@H](CCCN=C(N)N)NC1=O`, the half-maximal inhibitory concentration (IC50) in experiment [1] was 51.1 nM; in experiment [2] it was 18 nM.

Take `CC[C@H](C)[C@@H]1NC(=O)[C@H](CCCN=C(N)N)NC(=O)[C@H](CCCN=C(N)N)NC(=O)[C@H](NC(=O)[C@H](Cc2ccccc2)NC(=O)CNC(=O)CNC(=O)[C@@H](N)Cc2ccc(O)cc2)CSSC(C)(C)[C@H](C(N)=O)NC(=O)[C@@H]2CCCN2C(=O)[C@H](CCCN=C(N)N)NC1=O`: the IC50 in experiment [1] worked out at 108 nM; in experiment [2] it was 100 nM.

For the compound `CC[C@H](C)[C@H](NC(=O)[C@H](CCCN=C(N)N)NC(=O)[C@H](CCCN=C(N)N)NC(=O)[C@H](CC(C)C)NC(=O)[C@H](Cc1ccccc1)NC(=O)CNC(=O)CNC(=O)[C@@H](N)Cc1ccc(O)cc1)C(=O)N[C@@H](CCCN=C(N)N)C(=O)N1CCC[C@H]1C(=O)NC(CCCCN)C(N)=O` (stereo in doubt), the IC50 was found to be 9.9 nM in experiment [1] and 1.07 nM in experiment [3].

Consider `CC[C@H](C)[C@H](NC(=O)[C@H](CCCN=C(N)N)NC(=O)[C@H](CCCN=C(N)N)NC(=O)C(CC(C)C)NC(=O)[C@H](Cc1ccccc1)NC(=O)CNC(=O)CNC(=O)[C@@H](N)Cc1ccc(O)cc1)C(=O)N[C@@H](CCCN=C(N)N)C(=O)N1CCC[C@H]1C(=O)N[C@H](CCCCN)C(N)=O` (stereo in doubt), for which the 50% inhibitory concentration (IC50) in experiment [1] came out at 5.2 nM; in experiment [3], 0.3 nM.

Values taken from ChEMBL document CHEMBL1127406 (J Med Chem, 1994).
